Experimental data pooled from the literature.
Nos2: Nitric oxide synthase, inducible (Nos2, Mus musculus, UniProt P29477)
RET: Proto-oncogene tyrosine-protein kinase receptor Ret (RET, Homo sapiens, UniProt P07949)
BAZ2A bromodomain: Bromodomain adjacent to zinc finger domain protein 2A, bromodomain (BAZ2A, Homo sapiens, UniProt Q9UIF9)
LATS2: Serine/threonine-protein kinase LATS2 (LATS2, Homo sapiens, UniProt Q9NRM7)
CIT: Citron Rho-interacting kinase (CIT, Homo sapiens, UniProt O14578)

O=c1cc(CCl)occ1O
inhibition (Nos2; enzyme activity, inhibitor; 1 mM): > 40%

N#Cc1ccc(/C=C/CN(CC[C@H](N)C(=O)O)C[C@H]2O[C@@H](n3cnc4c(N)ncnc43)[C@H](O)[C@@H]2O)cc1
activity vs control (Phenylethanolamine N-methyltransferase (PNMT, Homo sapiens, UniProt P11086); enzyme activity, inhibitor; 10 µM): 67%

O=C(Nc1ccc(NC(=O)c2ccco2)cc1C(F)(F)F)Nc1ccc(NC(=O)c2ccco2)cc1C(F)(F)F
remaining activity (RET; enzyme activity, inhibitor, radiometric; 0.1 µM): 123%

C[S+]([O-])c1ccc(-c2nc(-c3ccncc3)c(-c3ccc(F)cc3)[nH]2)cc1 (stereo not shown)
ΔTm (BAZ2A bromodomain; thermal stability, DSF; 10 µM): -0.19 °C

CCOC(=O)N1CCN(c2nc(Nc3ccc(C)cc3)c3nn[nH]c3n2)CC1
remaining activity (RET; enzyme activity, inhibitor, radiometric; 10 µM): 154%

COc1cc(-c2cc(-c3ccc(N4CCNCC4)cc3)cnc2C)cc(OC)c1OC
inhibition (LATS2; enzyme activity, inhibitor; 0.1 µM): 1%

CCn1cc(C(=O)Nc2cccc(O)c2)c(=O)c2cc(F)c(N3CCN(C(C)=O)CC3)cc21
remaining activity (RET; enzyme activity, inhibitor, radiometric; 0.1 µM): 90.9%

O=C(CCCCCCCCc1ccc(O)cc1)c1c(O)cccc1O
inhibition (Bifunctional epoxide hydrolase 2 (EPHX2, Homo sapiens, UniProt P34913); enzyme activity, inhibitor, fluorescence; 100 µM): 93.5%

Cc1cccc(-n2ncc3c(O)c(C(=O)Nc4ccc(C)cc4F)c(=O)[nH]c32)c1
remaining activity (RET; enzyme activity, inhibitor, radiometric; 10 µM): 79%

Oc1ccc(-c2nc(-c3ccncc3)c(-c3ccc(F)cc3)[nH]2)cc1
ΔTm (BAZ2A bromodomain; thermal stability, DSF; 10 µM): 0.16 °C

Cc1ccc(C(=O)Nc2ccc(CN3CCN(C)CC3)c(C(F)(F)F)c2)cc1C#Cc1cnc2cccnn12
remaining activity (CIT; enzyme activity, inhibitor; 23.5 nM): 64%

CC/C(=N\NC(=O)NCc1cccc(O)c1)c1ccc(O)c(C)c1O
inhibition (CIT; enzyme activity, inhibitor; 0.1 µM): -4.1%

Cc1nn(C)c2ncc(C(=O)NC(=O)Nc3ccc(F)c(C(F)(F)F)c3)cc12
inhibition (C5a anaphylatoxin chemotactic receptor 1 (C5AR1, Homo sapiens, UniProt P21730); ligand displacement, radioligand; 10 µM): < 10%

COCC(=O)Nc1cc(C(=O)NCCc2cnn(C)c2)cc2ncn(CCc3ccccc3)c12
remaining activity (RET; enzyme activity, inhibitor, radiometric; 10 µM): 109%

O=c1occcc1O
inhibition (Nos2; enzyme activity, inhibitor; 1 mM): > 40%

COc1cc2ncnc(Nc3ccc(Oc4ccccc4)cc3C)c2cc1OC
inhibition (Tyrosine-protein kinase JAK2, JH1 (JAK2, Homo sapiens, UniProt O60674); enzyme activity, inhibitor; 1 µM): -6%

Cn1cnc(Br)c1C1=CN(c2ncnc3[nH]cnc23)CCS1
inhibition (LATS2; enzyme activity, inhibitor, radiometric; 2 µM): 83.8%

O=C(COc1ccc(Cl)cc1C(=O)Nc1ccccc1)Nc1cc(Cl)ccc1-n1cncn1
remaining activity (RET; enzyme activity, inhibitor, radiometric; 10 µM): 111%

O=C(NCCCNc1nc(Nc2cccc(NC(=O)N3CCCC3)c2)ncc1I)c1cccs1
remaining activity (MAP/microtubule affinity-regulating kinase 4 (MARK4, Homo sapiens, UniProt Q96L34); enzyme activity, inhibitor, radiometric; 1 µM): 2%

COCC(=O)Nc1cc(C(=O)N(C)CCc2c(C)n[nH]c2C)c2c(c1)ncn2Cc1ccc(F)cc1
remaining activity (RET; enzyme activity, inhibitor, radiometric; 10 µM): 117%

C=C(F)[C@](N)(CCCCN)C(=O)O
KI (inactivation) (Lysine decarboxylase (Hafnia alvei, UniProt P05033); enzyme activity, inhibitor, absorbance): 620 µM

Cc1ccc2c(=O)c(C(=O)Nc3ccc(C)c(C)c3)cn(CC(=O)NC3CCCC3)c2n1
remaining activity (RET; enzyme activity, inhibitor, radiometric; 0.1 µM): 114%

CO[C@]1(C(=O)N[C@@H](C)c2ccc(-n3cc(F)cn3)nc2)CC[C@H](c2nc(C)cc(Nc3cc(C)[nH]n3)n2)CC1
ΔTm (RET; thermal stability, DSF; 10 µM): 11.6 °C

CC(C)[C@@H]1NC(=O)[C@@H]2CCCN2C(=O)[C@H](Cc2ccccc2)NC(=O)CSC[C@@H](C(=O)N[C@@H](Cc2ccc(O)cc2)C(N)=O)NC(=O)[C@H](Cc2c[nH]c3ccccc23)NC(=O)[C@H](CCCCN)NC(=O)[C@H](Cc2ccccc2)N(C)C(=O)[C@H](Cc2ccccc2)NC1=O
kon (Stimulator of interferon genes protein (STING1, Homo sapiens, UniProt Q86WV6, H232R); binding, SPR): 71000 M⁻¹ s⁻¹

Cc1cc2c(cc1N1C(=O)c3cccc4c(Cl)ccc(c34)C1=O)n(C)c(=O)n2C
ΔTm (BAZ2A bromodomain; thermal stability, DSF; 10 µM): 0 °C

O=C(O)c1ncccc1O
inhibition (Nos2; enzyme activity, inhibitor; 1 mM): > 40%

Nc1ncnc2occ(-c3ccc(NC(=O)Nc4cc(C(F)(F)F)ccc4F)cc3)c12
remaining signal (Phosphatidylinositol 5-phosphate 4-kinase type-2 gamma (PIP4K2C, Homo sapiens, UniProt Q8TBX8); cell-free assay; 20 µM): 24%

Cc1cnc(Nc2ccc(OCCN3CCCC3)cc2)nc1Nc1cccc(S(=O)(=O)NC(C)(C)C)c1
ΔTm (Histone-lysine N-methyltransferase ASH1L (ASH1L, Homo sapiens, UniProt Q9NR48); thermal stability, DSF; 10 µM): 0.24 °C
